Experimental data taken from ChEMBL document CHEMBL1275352, “Selection of evodiamine as a novel topoisomerase I inhibitor by structure-based virtual screening and hit optimization of evodiamine derivatives as antitumor agents” (J Med Chem, 2010).
Activity calls are given as the source filed them. The calls are words filed in the database; no cut-off is given here.

Tests used:
A549 = assay: Cytotoxicity against human A549 cells after 3 days by MTT assay; type: functional, cell-based
MDA-MB-435 = assay: Cytotoxicity against human MDA-MB-435 cells after 3 days by MTT assay; type: functional, cell-based
LoVo = assay: Cytotoxicity against human LoVo cells after 3 days by MTT assay; type: functional, cell-based
[1] = molecular target: T1, DNA topoisomerase 1 (Homo sapiens) (UniProt P11387); assay: Inhibition of DNA topoisomerase 1-mediated supercoiled Escherichia coli pBR322 DNA relaxation at 100 uM by UV transilluminator analysis; conditions: 500 uM; in the assay text read “500 uM” for “100 uM”
T1 sequence (whole entry): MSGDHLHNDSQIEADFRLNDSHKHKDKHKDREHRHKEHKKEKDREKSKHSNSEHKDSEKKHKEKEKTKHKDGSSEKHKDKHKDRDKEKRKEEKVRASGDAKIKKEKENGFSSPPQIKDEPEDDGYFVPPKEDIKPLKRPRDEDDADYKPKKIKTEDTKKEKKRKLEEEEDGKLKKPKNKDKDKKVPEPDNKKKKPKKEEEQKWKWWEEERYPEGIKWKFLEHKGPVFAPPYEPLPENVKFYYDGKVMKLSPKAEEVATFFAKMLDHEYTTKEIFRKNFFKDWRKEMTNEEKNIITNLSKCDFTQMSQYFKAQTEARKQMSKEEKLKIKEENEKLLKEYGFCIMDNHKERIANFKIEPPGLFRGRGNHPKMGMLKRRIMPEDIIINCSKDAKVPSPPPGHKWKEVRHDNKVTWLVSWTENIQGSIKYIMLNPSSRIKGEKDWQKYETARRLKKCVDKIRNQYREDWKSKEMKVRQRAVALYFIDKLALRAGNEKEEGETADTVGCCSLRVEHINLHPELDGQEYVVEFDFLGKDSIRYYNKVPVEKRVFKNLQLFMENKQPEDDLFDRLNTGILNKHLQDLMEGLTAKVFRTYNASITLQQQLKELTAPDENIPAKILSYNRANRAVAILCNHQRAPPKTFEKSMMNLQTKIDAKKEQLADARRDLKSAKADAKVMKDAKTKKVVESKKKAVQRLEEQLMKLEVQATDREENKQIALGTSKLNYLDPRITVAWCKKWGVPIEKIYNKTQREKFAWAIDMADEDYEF
In short: (§1)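 Purified topoisomerase I was incubated with supercoiled DNA, and inhibition of relaxation by the enzyme was scored. Compounds were tested at concentrations ranging from 1 to 500 μM; an initial screen was run at 500 μM and active compounds were retested at lower concentrations.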

[2] = molecular target: T1, DNA topoisomerase 1 (Homo sapiens); assay: Inhibition of DNA topoisomerase 1-mediated supercoiled Escherichia coli pBR322 DNA relaxation at 1 to 50 uM by UV transilluminator analysis; in short: as §1
HCT-116 = assay: Cytotoxicity against human HCT116 cells after 3 days by MTT assay; type: functional, cell-based; conditions: HCT-116, 72 h
[3] = molecular target: T1, DNA topoisomerase 1 (Homo sapiens); assay: Inhibition of DNA topoisomerase 1-mediated supercoiled Escherichia coli pBR322 DNA relaxation by UV transilluminator analysis; in short: as §1
[4] = molecular target: T1, DNA topoisomerase 1 (Homo sapiens); assay: Inhibition of DNA topoisomerase 1-mediated supercoiled Escherichia coli pBR322 DNA relaxation at 10 uM by UV transilluminator analysis; in short: as §1
[5] = Homo sapiens, MDA-MB-435, 72 h, read-out: IC50
[6] = Homo sapiens, LoVo, 72 h, read-out: IC50
[7] = Homo sapiens, A549, 72 h, read-out: IC50

Structure (SMILES) | IC50 (A549; a549) | IC50 (MDA-MB-435; mda-mb-435) | IC50 (LoVo; lovo) | IC50 (MDA-MB-435; [5]) | IC50 (LoVo; [6]) | IC50 (A549; [7]) | also measured
COC(=O)c1cc(OCc2cccc(C(F)(F)F)c2)c2c(c1)Oc1nc3ccccc3nc1O2 | Not Active | Not Active | Not Active |  |  |  | 
Cc1cc2nc3s/c(=C4\C(=O)N(CC(=O)O)c5ccccc54)c(=O)n3c2cc1C | Not Active |  |  | 170 µM | 240 µM |  | inhibition [1]: Active; inhibition [2]: Active
CN1c2ccccc2C(=O)N2CCc3c(n(C(=O)c4ccc(F)cc4)c4ccccc34)C21 (stereo not drawn) |  |  |  | 0.13 µM |  | 4.3 µM | IC50 (HCT-116): 5.1 µM
CN1c2ccccc2C(=O)N2CCc3c(n(C(=O)c4ccccc4Cl)c4ccccc34)C21 (stereo not drawn) |  |  |  | 0.18 µM |  | 14 µM | IC50 (HCT-116): 4.7 µM
CN1c2ccccc2C(=O)N2CCc3c(n(CC(=O)O)c4ccccc34)C21 (stereo not drawn) |  |  |  | 13 µM | 130 µM | 72 µM | 
COc1ccc(-c2nc3c4c(-c5ccccc5)c(-c5ccccc5)oc4ncn3n2)cc1OC | Not Active | Not Active |  |  | 75 µM |  | 
CN1c2ccccc2C(=O)N2CCc3c(n(C(=O)c4ccc(Cl)cc4Cl)c4ccccc34)C21 (stereo not drawn) |  |  |  | 0.39 µM |  | 5.3 µM | IC50 (HCT-116): 3.8 µM
CCCOc1ccc(-c2nc3s/c(=C4\C(=O)N(CC(=O)O)c5ccccc54)c(=O)n3n2)cc1 | Not Active | Not Active | Not Active |  |  |  | inhibition [3]: Dose-dependent effect; inhibition [4]: Active; inhibition [1]: Active
CN1c2ccccc2C(=O)N2CCc3c(n(C(=O)c4ccc(Cl)cc4)c4ccccc34)C21 (stereo not drawn) |  |  |  | 0.049 µM |  | 0.86 µM | inhibition [1]: Active; IC50 (HCT-116): 2.6 µM
CC1CCc2c(sc3nc4c5ccccc5c(-c5ccccc5)nn4c(=O)c23)C1 (stereo not drawn) | Not Active | Not Active | Not Active |  |  |  | 
CCCNC(=O)Cn1c2ccccc2[n+]2nc3c(cc12)-c1cccc2cccc-3c12 |  |  |  | 77 µM | 26 µM | 37 µM | inhibition [1]: Active; inhibition [2]: Active
CN1c2ccccc2C(=O)N2CCc3c(n(Cc4ccccc4)c4ccccc34)C21 (stereo not drawn) |  |  |  | 110 µM | 67 µM | 55 µM | 
CN1c2ccccc2C(=O)N2CCc3c(n(C(=O)c4cccc(Cl)c4)c4ccccc34)C21 (stereo not drawn) |  |  |  | 0.051 µM |  | 2.9 µM | IC50 (HCT-116): 3.3 µM
CC(C)n1c2c(c3ccccc31)CCN1C(=O)c3ccccc3N(C)C21 (stereo not drawn) | Not Active | Not Active | Not Active |  |  |  | 
CCOC(=O)C1=C(C)N=c2s/c(=C3\C(=O)N(CC)c4ccccc43)c(=O)n2C1c1ccccc1 (stereo not drawn) | Not Active | Not Active | Not Active |  |  |  | 
O=S(=O)(c1ccccc1)c1cc2c(O)c3c(ccc4cccnc43)c(O)c2c2ncccc12 |  | Not Active | Not Active |  |  | 120 µM | 
Cn1c(=O)n(C)c2cc3c(cc21)nc1c2cccc4c(Br)ccc(c(=O)n31)c42 | Not Active | Not Active | Not Active |  |  |  | 
c1ccc2c(OCc3nc4c5c6c(sc5ncn4n3)CCCCC6)cccc2c1 | Not Active | Not Active | Not Active |  |  |  | 
Cc1ccc(-c2csc3nc4c5ccccc5c(Cl)nn4c(=O)c23)cc1C | Not Active | Not Active |  |  | 190 µM |  | inhibition [1]: Active
COc1ccc(C(=O)n2c3c(c4ccccc42)CCN2C(=O)c4ccccc4N(C)C32)cc1 (stereo not drawn) |  | Not Active |  |  |  | 74 µM | IC50 (HCT-116): 45 µM
COCCOC(=O)c1sc2nc3c4ccccc4c(-c4ccc(C)c(C)c4)nn3c(=O)c2c1C | Not Active | Not Active |  |  | 45 µM |  | 
c1ccc(Cn2c(-c3ccccc3)c(-c3ccccc3)c3c2ncn2nc(-c4cccnc4)nc32)cc1 | Not Active | Not Active |  |  | 180 µM |  | 
CCn1c2c(c3ccccc31)CCN1C(=O)c3ccccc3N(C)C21 (stereo not drawn) | Not Active | Not Active | Not Active |  |  |  | 

Structure (SMILES) | IC50 (A549; a549) | IC50 (MDA-MB-435; mda-mb-435) | IC50 (LoVo; lovo) | IC50 (MDA-MB-435; [5]) | IC50 (LoVo; [6]) | IC50 (A549; [7]) | also measured
CCCCCCn1c2c(c3ccccc31)CCN1C(=O)c3ccccc3N(C)C21 (stereo not drawn) |  |  |  | 110 µM | 59 µM | 120 µM | 
Cc1cccc2c1nc1c3ccc4c5c(ccc(c(=O)n21)c53)C(=O)NC4=O | Not Active | Not Active | Not Active |  |  |  | 
O=c1c2ccccc2nc2c3ccccc3c(Sc3nnc4ccccn34)nn12 | Not Active | Not Active | Not Active |  |  |  | 
Nc1ccccc1Sc1ccc2c(=O)n3c4ccccc4nc3c3cccc1c23 | Not Active | Not Active | Not Active |  |  |  | inhibition [1]: Active
CCOC(=O)C1=C(C)N=c2s/c(=C3\C(=O)N(CC)c4ccccc43)c(=O)n2C1/C=C/c1ccccc1 (stereo not drawn) | Not Active | Not Active | Not Active |  |  |  | 
CCCCCN1C(=O)/C(=c2\sc3nc4ccccc4n3c2=O)c2ccccc21 | Not Active | Not Active | Not Active |  |  |  | 
CCc1c2c(nc3ccc(OC(=O)N4CCC(N5CCCCC5)CC4)cc13)-c1cc3c(c(=O)n1C2)COC(=O)[C@]3(O)CC [IRINOTECAN] |  |  |  | 17 µM | 8.8 µM | 6.4 µM | 
CN1c2ccccc2C(=O)N2CCc3c(n(CC#N)c4ccccc34)C21 (stereo not drawn) |  |  | Not Active | 200 µM |  | 220 µM | 
Cc1ccc(C(=O)n2c3c(c4ccccc42)CCN2C(=O)c4ccccc4N(C)C32)cc1 (stereo not drawn) |  |  |  | 0.038 µM |  | 3 µM | IC50 (HCT-116): 4.3 µM
CN1c2ccccc2C(=O)N2CCc3c(n(Cc4ccccc4Cl)c4ccccc34)C21 (stereo not drawn) |  |  |  | 42 µM | 74 µM | 29 µM | 
COc1ccc(Cn2c3c(c4ccccc42)CCN2C(=O)c4ccccc4N(C)C32)cc1 (stereo not drawn) | Not Active | Not Active | Not Active |  |  |  | 
CN1c2ccccc2C(=O)N2CCc3c(n(Cc4ccc(Cl)cc4Cl)c4ccccc34)C21 (stereo not drawn) | Not Active | Not Active | Not Active |  |  |  | 
Cc1ccccc1C(=O)n1c2c(c3ccccc31)CCN1C(=O)c3ccccc3N(C)C21 (stereo not drawn) |  |  |  | 0.15 µM |  | 4.2 µM | IC50 (HCT-116): 3.9 µM
C=CCN1C(=O)/C(=C2\S/C(=N\c3ccccc3)N(c3ccccc3)C2=O)c2ccccc21 | Not Active | Not Active | Not Active |  |  |  | 
CN1c2ccccc2C(=O)N2CCc3c(n(C(=O)c4ccccc4)c4ccccc34)C21 (stereo not drawn) |  |  |  | 0.047 µM | 15 µM | 10 µM | 
CC[C@@]1(O)C(=O)OCc2c1cc1n(c2=O)Cc2cc3ccccc3nc2-1 [CAMPTOTHECIN] |  |  |  | 0.71 µM | 3.1 µM | 0.057 µM | 
CN1c2ccccc2C(=O)N2CCc3c(n(Cc4cccc(Cl)c4)c4ccccc34)C21 (stereo not drawn) | Not Active | Not Active | Not Active |  |  |  | 
CCOC(=O)Cn1c2c(c3ccccc31)CCN1C(=O)c3ccccc3N(C)C21 (stereo not drawn) | Not Active |  | Not Active | 150 µM |  |  | 
CCCn1c2c(c3ccccc31)CCN1C(=O)c3ccccc3N(C)C21 (stereo not drawn) | Not Active | Not Active | Not Active |  |  |  | 
CN1c2ccccc2C(=O)N2CCc3c(n(C(=O)c4ccc([N+](=O)[O-])cc4)c4ccccc34)C21 (stereo not drawn) |  |  |  | 0.55 µM |  | 2.8 µM | IC50 (HCT-116): 4.1 µM
O=C(NCCO)c1ccc2nc3c4ccccc4c4ccccc4c3nc2c1 | Not Active | Not Active | Not Active |  |  |  | 
CN1c2ccccc2C(=O)N2CCc3c(n(C(=O)c4ccccc4F)c4ccccc34)C21 (stereo not drawn) |  | Not Active |  |  |  | 35 µM | IC50 (HCT-116): 89 µM
CCOC(=O)n1c2c(c3ccccc31)CCN1C(=O)c3ccccc3N(C)C21 (stereo not drawn) |  |  |  | 9.4 µM | 95 µM | 130 µM | 
